Only some compounds are listed: those with a hit (about 4.9% of all), similar ones and a draw of the others.
STAT1 blocker = STAT1 signaling inhibition | AID 920 | 200,000 compounds, 0.35% hits | NIH 3T3 STAT1-luciferase reporter, IFN-gamma, luminescence | inhibition, % at 5.5 µM;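 active = inhibition above a set limit, the mean inhibition across all tested compounds plus 3 SD, cut at about 34% in these data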
STAT1 act = increases IFN-gamma driven STAT1 reporter signal. activation (% of control), % at 5.5 µM. 200,000 compounds, 2.6% hits. NIH 3T3 STAT1-luciferase reporter, luminescence; 100% = IFN-gamma alone, no compound;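 active = activation above the screen-wide mean activation plus 3 SD, cut at about 130% in these data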
NF-kB neuron act = raises NF-kB expression in human neuronal cells; NF-kB reporter expression; hits give high values; fold change at 12.5 µM; 190,000 compounds, 1.6% hits; AID 1239; in the data active = fold change above about 3.3
STAT3 activator = increases IL-6 driven STAT3 reporter signal | activation (% of control), % at 5.6 µM | 190,000 compounds, 0.91% hits | U3A cells, IL-6 STAT3-luciferase reporter, luminescence; 100% = signal with IL-6 EC80 alone;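 active = activation above the screen-wide mean of compound activation plus 3 SD, cut at about 130% in these data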
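Material: STAT3-luciferase reporter U3A cells; Probe or stimulus: IL-6 (33 ng/mL); Incubation: compound pre-incubation 1 h before IL-6, then 6 h stimulation at 37 °C; Technique: luminescence from STAT3-driven luciferase reporter; Evaluation: % activation versus median of IL-6-stimulated wells; Controls: IL-6-only high control.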
STAT3 blocker = reduces IL-6 driven STAT3 reporter signal; 190,000 compounds, 0.89% hits; inhibition, % at 5.5 µM; U3A cells, IL-6 STAT3-luciferase reporter, luminescence; host cell line lacks STAT1;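 active = inhibition above the mean inhibition across all screened compounds plus 3 SD, cut at about 44% in these data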
APP 5'UTR act = APP 5'UTR luciferase reporter activation; SH-SY5Y APP 5'UTR luciferase reporter, luminescence; zero percent = DMSO vehicle wells; activation, % at 2 µM; 190,000 compounds, 1% hits; AID 1276;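 active = activation above a set limit, based on mean plus 3 SD of controls, cut at about 140% in these data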
STAT1 activ conf = confirmation of STAT1 signaling activators. 1,200 compounds, 97% hits. NIH 3T3 STAT1-luciferase reporter, IFN-gamma potentiation, luminescence; 100% = IFN-gamma EC80 alone, no compound. AID 1262. activation (% of control), % at 5.7 µM. shares compounds with STAT1 act;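 active = activation above a set limit carried over from the earlier primary STAT1 screen, cut at about 140% in these data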
NFkB act = NF-kappaB activation in STAT1 activator counter-screen | shares compounds with STAT1 act | HEK293T NF-kB luciferase reporter, TNF-alpha stimulated, luminescence; 100% = TNF-alpha with vehicle only | activation (% of control), % at 5.7 µM | 1,200 compounds, 43% hits | AID 1306;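 active = activation above the mean of solvent-only control wells plus 3 SD, set per campaign, cut at about 130% in these data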;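 also: TNF-alpha given at a submaximal dose yielding about 80% of full reporter signal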
STAT3 act STAT1c = activates human STAT3, counter-screen to STAT1 activators; shares compounds with STAT1 act; U3A cells STAT3-luciferase reporter, IL-6, luminescence; cells lack STAT1; 100 = IL-6 alone, no compound effect; activation (% of control), % at 5.7 µM; 1,200 compounds, 46% hits; AID 1316;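 active = activation above the solvent-only control well mean plus 3 SD, set per plate batch, cut at about 110% in these data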;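 also: higher means more STAT3 reporter activation so hits are non-selective activators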
A number is an active result.

How did O=C(OCc1csc(-c2ccccc2)n1)c1cccs1 do in these assays?
STAT1 blocker: inactive; STAT1 act: 152; NF-kB neuron act: inactive; STAT3 activator: inactive; STAT3 blocker: inactive; APP 5'UTR act: inactive; STAT1 activ conf: 181; NFkB act: inactive; STAT3 act STAT1c: inactive

What do the screens show for `COc1ccc(C2C(C#N)=C(N)N(c3ccccc3C#N)C3=C2C(=O)CCC3)cc1CN1CCCC1` (configuration not stated)?
STAT1 blocker: inactive; STAT1 act: inactive; NF-kB neuron act: inactive; STAT3 activator: inactive; STAT3 blocker: inactive; APP 5'UTR act: inactive

What do the screens show for `CC(=O)c1cccc(NC(=O)Nc2ccc(C(=O)N3CCCC3)cc2)c1`?
STAT1 blocker: inactive; STAT1 act: inactive; NF-kB neuron act: inactive; STAT3 activator: inactive; STAT3 blocker: inactive; APP 5'UTR act: inactive

What do the screens show for `COc1cccc(COc2ncnc3sccc23)c1`?
STAT1 blocker: inactive; STAT1 act: inactive; NF-kB neuron act: inactive; STAT3 activator: inactive; STAT3 blocker: inactive; APP 5'UTR act: inactive

How did COc1cccc(NC(=O)/C=C/c2ccccc2[N+](=O)[O-])c1 do in these assays?
STAT1 blocker: inactive; STAT1 act: 154; NF-kB neuron act: 3.6; STAT3 activator: inactive; STAT3 blocker: inactive; APP 5'UTR act: 138; STAT1 activ conf: 177; NFkB act: 137; STAT3 act STAT1c: 117

What do the screens show for `Cc1ccc(NC(=O)c2scc3c2CCCC3)cc1`?
STAT1 blocker: inactive; STAT1 act: 155.0; NF-kB neuron act: 9.51; STAT3 activator: inactive; STAT3 blocker: inactive; APP 5'UTR act: 195.1; STAT1 activ conf: 252.0; NFkB act: inactive; STAT3 act STAT1c: inactive

How did O=C(OCC(=O)N1CCOCC1)c1ccccc1Cc1ccccc1 do in these assays?
STAT1 blocker: inactive; STAT1 act: 158; NF-kB neuron act: 5.5; STAT3 activator: inactive; STAT3 blocker: inactive; APP 5'UTR act: inactive; STAT1 activ conf: 198; NFkB act: 140; STAT3 act STAT1c: 137

How did CC1CCN(c2nc(-c3cccnc3)nc3scc(-c4ccccc4)c23)CC1 do in these assays?
STAT1 blocker: inactive; STAT1 act: inactive; NF-kB neuron act: inactive; STAT3 activator: inactive; STAT3 blocker: inactive; APP 5'UTR act: inactive

Results for COc1cc(/C=N/OCC(=O)NC2CCCCC2C)ccc1OCc1ccc(Cl)cc1 (configuration not stated) ?
STAT1 blocker: inactive; STAT1 act: 158; NF-kB neuron act: 5; STAT3 activator: inactive; STAT3 blocker: inactive; APP 5'UTR act: 141; STAT1 activ conf: 182; NFkB act: 134; STAT3 act STAT1c: inactive

What do the screens show for `COCCN(C(=O)Cc1cccs1)C(C(=O)NC1CCCC1)c1cc(OC)c(OC)c(OC)c1` (configuration not stated)?
STAT1 blocker: inactive; STAT1 act: inactive; NF-kB neuron act: inactive; STAT3 activator: inactive; STAT3 blocker: inactive; APP 5'UTR act: inactive

What do the screens show for `Cc1ccc(S(=O)(=O)N(C)c2ccc(C(=O)Nc3c(C)n(C)n(-c4ccccc4)c3=O)cc2)cc1`?
STAT1 blocker: inactive; STAT1 act: inactive; STAT3 activator: inactive; STAT3 blocker: inactive; APP 5'UTR act: inactive

Results for Clc1ccc(Nc2nc(C3CC3)cs2)cc1 ?
STAT1 blocker: inactive; STAT1 act: 153.7; NF-kB neuron act: 5.14; STAT3 activator: inactive; STAT3 blocker: inactive; APP 5'UTR act: 179.8; STAT1 activ conf: 188.1; NFkB act: 141.6; STAT3 act STAT1c: inactive

How did c1ccc(-c2cc3nccc(-c4ccccn4)n3n2)cc1 do in these assays?
STAT1 blocker: inactive; STAT1 act: 160; NF-kB neuron act: inactive; STAT3 activator: inactive; STAT3 blocker: inactive; APP 5'UTR act: inactive; STAT1 activ conf: 188; NFkB act: 135; STAT3 act STAT1c: 117

What do the screens show for `CCC(=O)N1CCN(c2ccc(NC(=O)c3ccc4c(c3)OCCO4)cc2)CC1`?
STAT1 blocker: inactive; STAT1 act: inactive; STAT3 activator: inactive; STAT3 blocker: inactive; APP 5'UTR act: inactive

Results for Fc1cccc(NCc2cn3ccccc3n2)c1 ?
STAT1 blocker: inactive; STAT1 act: 169; NF-kB neuron act: 4.2; STAT3 activator: inactive; STAT3 blocker: inactive; APP 5'UTR act: inactive; STAT1 activ conf: 194; NFkB act: inactive; STAT3 act STAT1c: 113

How did O=C1c2ccccc2NC(c2cnc3ccccc3n2)N1O (configuration not stated) do in these assays?
STAT1 blocker: inactive; STAT1 act: 158.9; NF-kB neuron act: 6.92; STAT3 activator: inactive; STAT3 blocker: inactive; APP 5'UTR act: inactive; STAT1 activ conf: 209.0; NFkB act: inactive; STAT3 act STAT1c: inactive

What do the screens show for `NC(=O)C1CCN(C(=O)CCSc2ccc(Cl)cc2)CC1`?
STAT1 blocker: inactive; STAT1 act: inactive; NF-kB neuron act: inactive; STAT3 activator: inactive; STAT3 blocker: inactive; APP 5'UTR act: inactive

How did CN(c1ccccc1)S(=O)(=O)c1ccc(C(=O)NCc2ccccn2)cc1 do in these assays?
STAT1 blocker: inactive; STAT1 act: inactive; NF-kB neuron act: inactive; STAT3 activator: inactive; STAT3 blocker: inactive; APP 5'UTR act: inactive

What do the screens show for `COc1cc(/C=N/OCC(=O)Nc2cc(C)cc(C)c2)ccc1OCc1ccc(Cl)cc1`?
STAT1 blocker: inactive; STAT1 act: 152; NF-kB neuron act: 4.1; STAT3 activator: inactive; STAT3 blocker: inactive; APP 5'UTR act: inactive; STAT1 activ conf: 183; NFkB act: inactive; STAT3 act STAT1c: 113

What do the screens show for `CCOC(=O)c1sc2nc3c(cc2c1N)COC(C(C)C)C3` (configuration not stated)?
STAT1 blocker: inactive; STAT1 act: 214.4; NF-kB neuron act: inactive; STAT3 activator: inactive; STAT3 blocker: inactive; APP 5'UTR act: 144.9; STAT1 activ conf: 233.0; NFkB act: inactive; STAT3 act STAT1c: inactive

How did Cc1ccc(NC(=O)COC(=O)C2CC(=O)N(Cc3ccccc3)C2)cc1S(=O)(=O)N(C)C (configuration not stated) do in these assays?
STAT1 blocker: inactive; STAT1 act: inactive; NF-kB neuron act: inactive; STAT3 activator: inactive; STAT3 blocker: inactive; APP 5'UTR act: inactive

What do the screens show for `O=C(N/N=C/c1ccccc1F)c1csc2c1CCCC2`?
STAT1 blocker: inactive; STAT1 act: 156.9; NF-kB neuron act: 4.04; STAT3 activator: inactive; STAT3 blocker: inactive; APP 5'UTR act: inactive; STAT1 activ conf: 217.3; NFkB act: inactive; STAT3 act STAT1c: inactive

How did CCNC(=O)/C(=C/c1ccco1)NC(=O)/C=C/c1ccccc1 do in these assays?
STAT1 blocker: inactive; STAT1 act: inactive; NF-kB neuron act: inactive; STAT3 activator: inactive; STAT3 blocker: inactive; APP 5'UTR act: inactive
